Reference: the M2OR odorant receptor database

Assays:
Settings in all cases: stereoisomer not certain
OR2L13 (Homo sapiens) = target: T1, OR2L13 (Homo sapiens) (UniProt Q8N349)
T1 sequence (whole entry): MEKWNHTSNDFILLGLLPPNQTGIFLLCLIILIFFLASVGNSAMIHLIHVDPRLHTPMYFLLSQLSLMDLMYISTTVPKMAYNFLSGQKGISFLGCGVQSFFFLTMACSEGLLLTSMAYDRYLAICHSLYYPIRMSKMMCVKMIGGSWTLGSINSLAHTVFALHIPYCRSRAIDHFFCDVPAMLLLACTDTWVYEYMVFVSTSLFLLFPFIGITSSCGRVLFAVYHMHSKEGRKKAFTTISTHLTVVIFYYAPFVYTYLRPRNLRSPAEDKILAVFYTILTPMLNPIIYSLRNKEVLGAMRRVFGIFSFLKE
Outline: (§1)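 Assay methods differ from source to source, frequently being transient luciferase assays in mammalian cell lines. For each receptor–molecule pair, the label responsive (active) applies when the original authors judged the measured signal statistically different from baseline, and non-responsive (inactive) applies otherwise.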

OR2L2 (Homo sapiens) = target: T2, OR2L2 (Homo sapiens) (UniProt Q8NH16)
T2 sequence (whole entry): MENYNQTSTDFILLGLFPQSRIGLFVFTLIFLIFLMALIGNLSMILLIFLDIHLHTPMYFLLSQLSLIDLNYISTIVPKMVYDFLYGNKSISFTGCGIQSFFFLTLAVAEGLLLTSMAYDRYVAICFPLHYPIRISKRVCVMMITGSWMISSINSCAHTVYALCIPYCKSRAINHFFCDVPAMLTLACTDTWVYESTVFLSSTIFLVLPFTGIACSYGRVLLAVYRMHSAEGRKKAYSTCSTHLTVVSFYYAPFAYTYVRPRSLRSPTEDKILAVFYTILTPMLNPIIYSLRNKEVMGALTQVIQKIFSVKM
Outline: as §1

OR2L3 (Homo sapiens) = target: T3, OR2L3 (Homo sapiens) (UniProt Q8NG85)
T3 sequence (whole entry): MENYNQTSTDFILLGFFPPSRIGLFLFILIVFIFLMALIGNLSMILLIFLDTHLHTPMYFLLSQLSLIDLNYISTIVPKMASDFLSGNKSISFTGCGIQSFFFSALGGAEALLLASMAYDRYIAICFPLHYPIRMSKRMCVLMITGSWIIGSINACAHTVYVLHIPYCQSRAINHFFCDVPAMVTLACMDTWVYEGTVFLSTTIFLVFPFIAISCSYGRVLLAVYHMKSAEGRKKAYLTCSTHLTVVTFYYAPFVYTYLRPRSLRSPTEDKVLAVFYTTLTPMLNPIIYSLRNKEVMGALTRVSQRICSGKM
Outline: as §1

OR2L5 (Homo sapiens) = target: T4, OR2L5 (Homo sapiens) (UniProt Q8NG80)
T4 sequence (whole entry): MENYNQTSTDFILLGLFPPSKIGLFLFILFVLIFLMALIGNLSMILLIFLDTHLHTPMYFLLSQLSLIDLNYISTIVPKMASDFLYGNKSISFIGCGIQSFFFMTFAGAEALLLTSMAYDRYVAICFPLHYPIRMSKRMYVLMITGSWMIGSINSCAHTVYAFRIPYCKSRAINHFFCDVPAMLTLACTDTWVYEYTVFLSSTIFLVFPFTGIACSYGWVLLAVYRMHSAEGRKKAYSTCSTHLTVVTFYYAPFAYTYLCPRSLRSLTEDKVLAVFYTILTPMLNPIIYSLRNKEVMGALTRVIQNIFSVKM
Outline: as §1

OR2L8 (Homo sapiens) = target: T5, OR2L8 (Homo sapiens) (UniProt Q8NGY9)
T5 sequence (whole entry): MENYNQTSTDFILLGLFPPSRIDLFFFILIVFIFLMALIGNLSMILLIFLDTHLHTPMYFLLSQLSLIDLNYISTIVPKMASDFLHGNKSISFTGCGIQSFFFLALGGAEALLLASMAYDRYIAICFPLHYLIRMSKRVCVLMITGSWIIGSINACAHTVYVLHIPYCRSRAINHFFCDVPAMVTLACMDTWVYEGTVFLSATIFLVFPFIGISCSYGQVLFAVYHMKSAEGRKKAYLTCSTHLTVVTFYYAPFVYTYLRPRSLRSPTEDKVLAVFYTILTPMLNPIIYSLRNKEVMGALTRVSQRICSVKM
Outline: as §1

OR2M2 (Homo sapiens) = target: T6, OR2M2 (Homo sapiens) (UniProt Q96R28)
T6 sequence (whole entry): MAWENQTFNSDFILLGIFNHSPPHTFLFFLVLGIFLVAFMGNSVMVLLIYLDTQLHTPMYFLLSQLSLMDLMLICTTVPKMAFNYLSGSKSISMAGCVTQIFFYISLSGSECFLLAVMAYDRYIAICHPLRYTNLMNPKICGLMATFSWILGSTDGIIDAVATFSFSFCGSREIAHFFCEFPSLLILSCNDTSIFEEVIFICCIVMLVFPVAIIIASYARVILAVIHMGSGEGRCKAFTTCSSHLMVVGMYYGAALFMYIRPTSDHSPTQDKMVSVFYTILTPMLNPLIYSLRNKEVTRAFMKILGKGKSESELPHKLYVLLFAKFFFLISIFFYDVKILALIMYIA
Outline: as §1

OR2M3 (Homo sapiens) = target: T7, OR2M3 (Homo sapiens) (UniProt Q8NG83)
T7 sequence (whole entry): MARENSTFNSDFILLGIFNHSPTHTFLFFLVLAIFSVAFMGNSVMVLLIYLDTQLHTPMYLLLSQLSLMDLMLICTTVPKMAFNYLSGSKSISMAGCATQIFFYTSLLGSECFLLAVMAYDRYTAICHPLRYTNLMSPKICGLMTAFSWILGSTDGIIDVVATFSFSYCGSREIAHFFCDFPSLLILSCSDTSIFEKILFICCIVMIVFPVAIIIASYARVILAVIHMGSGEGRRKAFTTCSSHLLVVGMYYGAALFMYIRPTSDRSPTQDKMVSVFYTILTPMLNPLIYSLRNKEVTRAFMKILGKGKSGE
Outline: as §1

OR2M3 A216T = system: OR2M3 A216T
Sequence of OR2M3 A216T (as listed by the source, stated change not applied): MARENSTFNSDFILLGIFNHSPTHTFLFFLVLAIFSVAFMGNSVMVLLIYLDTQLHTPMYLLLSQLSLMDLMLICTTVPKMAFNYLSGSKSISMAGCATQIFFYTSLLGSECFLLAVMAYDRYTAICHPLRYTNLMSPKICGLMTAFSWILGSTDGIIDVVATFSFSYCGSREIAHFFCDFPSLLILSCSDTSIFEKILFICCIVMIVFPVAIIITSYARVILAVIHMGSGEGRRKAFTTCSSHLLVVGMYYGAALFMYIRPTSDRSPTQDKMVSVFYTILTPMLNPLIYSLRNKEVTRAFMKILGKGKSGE
Outline: as §1

OR2M3 A33G M144T = system: OR2M3 A33G M144T
Outline: as §1

OR2M3 A33G = system: OR2M3 A33G
Sequence of OR2M3 A33G (as listed by the source, stated change not applied): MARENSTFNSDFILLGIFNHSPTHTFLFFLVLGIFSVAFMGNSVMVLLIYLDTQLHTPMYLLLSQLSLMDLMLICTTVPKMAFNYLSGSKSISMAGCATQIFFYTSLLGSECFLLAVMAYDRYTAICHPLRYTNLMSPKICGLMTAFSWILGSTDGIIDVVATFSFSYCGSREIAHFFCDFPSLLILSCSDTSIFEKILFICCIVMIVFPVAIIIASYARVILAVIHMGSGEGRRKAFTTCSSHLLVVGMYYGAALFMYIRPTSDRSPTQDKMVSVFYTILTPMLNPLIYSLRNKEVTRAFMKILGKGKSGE
Outline: as §1

OR2M3 D11N = system: OR2M3 D11N
Sequence of OR2M3 D11N (as listed by the source, stated change not applied): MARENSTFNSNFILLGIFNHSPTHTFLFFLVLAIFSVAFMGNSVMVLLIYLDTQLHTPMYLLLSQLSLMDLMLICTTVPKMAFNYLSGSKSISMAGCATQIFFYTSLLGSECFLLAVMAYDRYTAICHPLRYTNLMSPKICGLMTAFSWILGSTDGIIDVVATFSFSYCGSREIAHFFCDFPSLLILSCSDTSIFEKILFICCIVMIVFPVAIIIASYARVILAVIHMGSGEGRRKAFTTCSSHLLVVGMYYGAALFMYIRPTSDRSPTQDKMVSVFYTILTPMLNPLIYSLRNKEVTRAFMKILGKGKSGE
Outline: as §1

OR2M3 I13L A33G M144T = system: OR2M3 I13L A33G M144T
Outline: as §1

OR2M3 I13L A33G R266H = system: OR2M3 I13L A33G R266H
Outline: as §1

OR2M3 I13L A33G = system: OR2M3 I13L A33G
Outline: as §1

OR2M3 I13L M144T = system: OR2M3 I13L M144T
Outline: as §1

OR2M3 I13L = system: OR2M3 I13L
Sequence of OR2M3 I13L (as listed by the source, stated change not applied): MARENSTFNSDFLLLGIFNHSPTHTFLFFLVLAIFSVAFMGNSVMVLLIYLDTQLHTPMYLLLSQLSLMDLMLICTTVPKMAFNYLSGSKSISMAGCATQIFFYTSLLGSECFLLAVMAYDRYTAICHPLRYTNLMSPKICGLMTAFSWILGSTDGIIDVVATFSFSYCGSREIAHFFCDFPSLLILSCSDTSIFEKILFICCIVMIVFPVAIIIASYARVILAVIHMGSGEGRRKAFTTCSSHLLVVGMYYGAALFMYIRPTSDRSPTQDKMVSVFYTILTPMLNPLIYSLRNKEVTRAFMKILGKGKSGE
Outline: as §1

OR2M3 I198V = system: OR2M3 I198V
Sequence of OR2M3 I198V (as listed by the source, stated change not applied): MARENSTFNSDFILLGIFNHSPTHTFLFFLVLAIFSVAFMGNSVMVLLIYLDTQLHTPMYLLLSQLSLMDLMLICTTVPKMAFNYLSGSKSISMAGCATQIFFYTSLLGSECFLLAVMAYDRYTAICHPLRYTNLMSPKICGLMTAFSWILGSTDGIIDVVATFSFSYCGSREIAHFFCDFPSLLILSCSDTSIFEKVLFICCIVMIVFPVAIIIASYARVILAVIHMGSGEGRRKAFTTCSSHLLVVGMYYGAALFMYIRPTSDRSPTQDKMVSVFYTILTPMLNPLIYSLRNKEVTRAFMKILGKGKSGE
Outline: as §1

OR2M3 I289N = system: OR2M3 I289N
Sequence of OR2M3 I289N (as listed by the source, stated change not applied): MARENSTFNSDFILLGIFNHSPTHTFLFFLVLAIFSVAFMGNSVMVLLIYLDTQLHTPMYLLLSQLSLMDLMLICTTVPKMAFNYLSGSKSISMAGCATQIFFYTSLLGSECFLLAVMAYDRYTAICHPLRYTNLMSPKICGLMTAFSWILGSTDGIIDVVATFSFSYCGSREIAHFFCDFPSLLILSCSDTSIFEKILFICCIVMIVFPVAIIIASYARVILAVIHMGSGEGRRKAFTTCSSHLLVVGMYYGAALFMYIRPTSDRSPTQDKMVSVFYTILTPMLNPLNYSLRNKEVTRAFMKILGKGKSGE
Outline: as §1

OR2M3 L63F = system: OR2M3 L63F
Sequence of OR2M3 L63F (as listed by the source, stated change not applied): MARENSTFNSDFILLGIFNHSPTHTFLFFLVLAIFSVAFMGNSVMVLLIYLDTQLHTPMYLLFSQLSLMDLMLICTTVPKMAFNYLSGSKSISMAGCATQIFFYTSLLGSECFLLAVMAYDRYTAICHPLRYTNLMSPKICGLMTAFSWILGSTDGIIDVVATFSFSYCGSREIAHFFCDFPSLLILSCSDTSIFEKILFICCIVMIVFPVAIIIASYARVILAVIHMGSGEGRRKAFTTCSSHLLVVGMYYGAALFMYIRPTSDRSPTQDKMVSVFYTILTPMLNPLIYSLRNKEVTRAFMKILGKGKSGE
Outline: as §1

OR2M3 M144T = system: OR2M3 M144T
Sequence of OR2M3 M144T (as listed by the source, stated change not applied): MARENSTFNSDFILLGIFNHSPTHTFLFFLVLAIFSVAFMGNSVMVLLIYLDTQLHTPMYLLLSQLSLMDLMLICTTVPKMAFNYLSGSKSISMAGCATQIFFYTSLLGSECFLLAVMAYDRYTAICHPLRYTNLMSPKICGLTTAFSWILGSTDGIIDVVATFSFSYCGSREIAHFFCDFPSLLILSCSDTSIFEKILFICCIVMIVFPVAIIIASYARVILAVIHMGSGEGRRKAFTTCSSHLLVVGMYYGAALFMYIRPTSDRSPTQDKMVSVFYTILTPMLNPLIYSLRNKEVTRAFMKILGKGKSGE
Outline: as §1

CCC(S)C(C)CO (configuration not stated)
odorant receptor agonist call (OR2L13 (Homo sapiens)): inactive | odorant receptor agonist call (OR2L2 (Homo sapiens)): inactive | odorant receptor agonist call (OR2L3 (Homo sapiens)): inactive | odorant receptor agonist call (OR2L5 (Homo sapiens)): inactive | odorant receptor agonist call (OR2L8 (Homo sapiens)): inactive | odorant receptor agonist call (OR2M2 (Homo sapiens)): inactive | odorant receptor agonist call (OR2M3 (Homo sapiens)): active | odorant receptor agonist call (OR2M3 A216T): active | odorant receptor agonist call (OR2M3 A33G M144T): inactive | odorant receptor agonist call (OR2M3 A33G): active | odorant receptor agonist call (OR2M3 D11N): active | odorant receptor agonist call (OR2M3 I13L A33G M144T): inactive | odorant receptor agonist call (OR2M3 I13L A33G R266H): active | odorant receptor agonist call (OR2M3 I13L A33G): active | odorant receptor agonist call (OR2M3 I13L M144T): active | odorant receptor agonist call (OR2M3 I13L): active | odorant receptor agonist call (OR2M3 I198V): active | odorant receptor agonist call (OR2M3 I289N): inactive | odorant receptor agonist call (OR2M3 L63F): inactive | odorant receptor agonist call (OR2M3 M144T): active

CCCCCCCCCC(=O)[O-].[H+]
odorant receptor agonist call (OR2M3 (Homo sapiens)): inactive

CCCCCCC1CCC(=O)O1 (configuration not stated)
odorant receptor agonist call (OR2M3 (Homo sapiens)): inactive

CC1=C(O)C(=O)OC1C (configuration not stated)
odorant receptor agonist call (OR2L13 (Homo sapiens)): inactive | odorant receptor agonist call (OR2L2 (Homo sapiens)): inactive | odorant receptor agonist call (OR2L3 (Homo sapiens)): inactive | odorant receptor agonist call (OR2L5 (Homo sapiens)): inactive | odorant receptor agonist call (OR2L8 (Homo sapiens)): inactive | odorant receptor agonist call (OR2M2 (Homo sapiens)): inactive | odorant receptor agonist call (OR2M3 (Homo sapiens)): inactive

CC=CC(=O)C1=C(C)C=CCC1(C)C
odorant receptor agonist call (OR2M3 (Homo sapiens)): inactive

CCC=CCCC=O
odorant receptor agonist call (OR2M3 (Homo sapiens)): inactive

COc1cccc(OC)c1O
odorant receptor agonist call (OR2M3 (Homo sapiens)): inactive

C=C1CCC2CC1C2(C)C (configuration not stated)
odorant receptor agonist call (OR2L13 (Homo sapiens)): inactive | odorant receptor agonist call (OR2M3 (Homo sapiens)): inactive

CC(C)CO
odorant receptor agonist call (OR2M3 (Homo sapiens)): inactive

CCCCCC=CC=O
odorant receptor agonist call (OR2M3 (Homo sapiens)): inactive

O=c1ccc2ccccc2o1
odorant receptor agonist call (OR2L13 (Homo sapiens)): inactive | odorant receptor agonist call (OR2M3 (Homo sapiens)): inactive

CC(C)=CCCC(C)=CCO
odorant receptor agonist call (OR2L13 (Homo sapiens)): inactive | odorant receptor agonist call (OR2M3 (Homo sapiens)): inactive

CCCCCCCC(=O)OCC
odorant receptor agonist call (OR2L13 (Homo sapiens)): inactive | odorant receptor agonist call (OR2M3 (Homo sapiens)): inactive

COc1nccnc1C(C)C
odorant receptor agonist call (OR2M3 (Homo sapiens)): inactive

CC1=NC(C)C(C)S1 (configuration not stated)
odorant receptor agonist call (OR2L13 (Homo sapiens)): inactive | odorant receptor agonist call (OR2L2 (Homo sapiens)): inactive | odorant receptor agonist call (OR2L3 (Homo sapiens)): inactive | odorant receptor agonist call (OR2L5 (Homo sapiens)): inactive | odorant receptor agonist call (OR2L8 (Homo sapiens)): inactive | odorant receptor agonist call (OR2M2 (Homo sapiens)): inactive | odorant receptor agonist call (OR2M3 (Homo sapiens)): inactive

C=C(C)C1CC=C(C)CC1 (configuration not stated)
odorant receptor agonist call (OR2L13 (Homo sapiens)): inactive | odorant receptor agonist call (OR2M3 (Homo sapiens)): inactive

CCCCCCCCCC(=O)OCC
odorant receptor agonist call (OR2L13 (Homo sapiens)): inactive | odorant receptor agonist call (OR2M3 (Homo sapiens)): inactive

CCCCCc1ccccn1
odorant receptor agonist call (OR2M3 (Homo sapiens)): inactive

OCC=Cc1ccccc1
odorant receptor agonist call (OR2M3 (Homo sapiens)): inactive

CCCC(O)CC(=O)OCC (configuration not stated)
odorant receptor agonist call (OR2M3 (Homo sapiens)): inactive

CSC
odorant receptor agonist call (OR2M3 (Homo sapiens)): inactive

CCCC(=O)OC
odorant receptor agonist call (OR2M3 (Homo sapiens)): inactive

CCCCCCC=CC=O
odorant receptor agonist call (OR2M3 (Homo sapiens)): inactive

CCc1ccc(O)c(OC)c1
odorant receptor agonist call (OR2M3 (Homo sapiens)): inactive

CCCCC=CC=O
odorant receptor agonist call (OR2M3 (Homo sapiens)): inactive

CC1=CCC(C(C)C)C=C1 (configuration not stated)
odorant receptor agonist call (OR2M3 (Homo sapiens)): inactive

CC(=O)C=CC1=C(C)CCCC1(C)C
odorant receptor agonist call (OR2M3 (Homo sapiens)): inactive

CCCCC1CCC(=O)O1 (configuration not stated)
odorant receptor agonist call (OR2M3 (Homo sapiens)): inactive

CC(C)CC=O
odorant receptor agonist call (OR2M3 (Homo sapiens)): inactive

CCCCCCCC(=O)[O-].[H+]
odorant receptor agonist call (OR2M3 (Homo sapiens)): inactive

CC=CC(=O)C1=C(C)CCCC1(C)C
odorant receptor agonist call (OR2M3 (Homo sapiens)): inactive

CCc1ccc(O)cc1
odorant receptor agonist call (OR2M3 (Homo sapiens)): inactive

CCOC(=O)CCC(C)C
odorant receptor agonist call (OR2M3 (Homo sapiens)): inactive

SCCc1ccccc1
odorant receptor agonist call (OR2M3 (Homo sapiens)): inactive

C=CC(=O)CC
odorant receptor agonist call (OR2M3 (Homo sapiens)): inactive

CC(C)(S)CCOC=O
odorant receptor agonist call (OR2M3 (Homo sapiens)): inactive

CCCc1ccc(O)c(OC)c1
odorant receptor agonist call (OR2M3 (Homo sapiens)): inactive

COC(=O)C(C)C
odorant receptor agonist call (OR2M3 (Homo sapiens)): inactive

CC(C)CCCCCCCCCCC=O
odorant receptor agonist call (OR2M3 (Homo sapiens)): inactive

CCCCCC=CCCC=O
odorant receptor agonist call (OR2M3 (Homo sapiens)): inactive

C=CCSC
odorant receptor agonist call (OR2M3 (Homo sapiens)): inactive

CC=Cc1ccc(OC)cc1
odorant receptor agonist call (OR2M3 (Homo sapiens)): inactive

CSCCCO
odorant receptor agonist call (OR2M3 (Homo sapiens)): inactive

COc1ccc(C)cc1O
odorant receptor agonist call (OR2M3 (Homo sapiens)): inactive

CCCC1CCCC(=O)O1 (configuration not stated)
odorant receptor agonist call (OR2M3 (Homo sapiens)): inactive

CCCCC(CC)CCC(=O)O (configuration not stated)
odorant receptor agonist call (OR2M3 (Homo sapiens)): inactive

CCCC(=O)C(C)CC (configuration not stated)
odorant receptor agonist call (OR2M3 (Homo sapiens)): inactive

CCc1ncc(C)nc1CC
odorant receptor agonist call (OR2M3 (Homo sapiens)): inactive

CCCCCC=CC=CC=O
odorant receptor agonist call (OR2M3 (Homo sapiens)): inactive

CCC(C)C=O (configuration not stated)
odorant receptor agonist call (OR2M3 (Homo sapiens)): inactive

CCCC=CC=O
odorant receptor agonist call (OR2M3 (Homo sapiens)): inactive

CCCCC=CC=CC=O
odorant receptor agonist call (OR2M3 (Homo sapiens)): inactive

CSSSC
odorant receptor agonist call (OR2M3 (Homo sapiens)): inactive

CCCCCCOC(C)=O
odorant receptor agonist call (OR2M3 (Homo sapiens)): inactive

CCC=CCC=O
odorant receptor agonist call (OR2M3 (Homo sapiens)): inactive
